Assay results published in ChEMBL document CHEMBL5712907, “Inhibition of super enhancer downregulates the expression of KLF5 in basal-like breast cancers” (Int J Biol Sci, 2018).
Calls of active or inactive are those of the source. The rule behind the calls is not given here.

Key:
HCC1806 [1] = assay: Effect on FGFPB suppression in human HCC1806 cells at 50 to 200 nM for 24 hrs by immunoblotting analysis; assay type: functional, cell-based; conditions: dose 50-200 nM
HCC1937 [2] = assay: Effect on c-MYC suppression in human HCC1937 cells at 50 to 200 nM for 24 hrs by immunoblotting analysis; assay type: functional, cell-based; conditions: dose 50-200 nM
Method in brief: (§1)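 Cells in RPMI-1640/10 % FBS treated with compound for 24 h, lysed with protease inhibitor cocktail, and protein quantified. Equal protein run on SDS-PAGE and blotted to PVDF. Blocked in 5 % milk in PBS-0.2 % Tween-20, probed for KLF5, c-MYC and FGF2, with GAPDH as loading control. HRP secondary antibody, ECL detection.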

HCC1806 [3] = assay: Cytotoxicity against human HCC1806 cells assessed as reduction in cell viability at 10 to 10000 nM for 72 hrs by SRB assay; assay type: functional, cell-based; conditions: dose 10-10000 nM
Method in brief: (§2)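 HCC1806 or HCC1937 cells grown in RPMI-1640 with 10 % FBS at 37 °C, 5 % CO2, then exposed to graded compound concentrations for 72 h. Viability read by sulforhodamine B staining, absorbance at 560 nm. Experimental triplicates, SD shown.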

HCC1937 [4] = assay: Effect on FGFPB suppression in human HCC1937 cells at 50 to 200 nM for 24 hrs by immunoblotting analysis; assay type: functional, cell-based; conditions: dose 50-200 nM
HCC1937 [5] = assay: Effect on KLF5 suppression in human HCC1937 cells at 50 to 200 nM for 24 hrs by immunoblotting analysis; assay type: functional, cell-based; conditions: dose 50-200 nM; method in brief: as §1
HCC1806 [6] = assay: Effect on c-MYC suppression in human HCC1806 cells at 50 to 200 nM for 24 hrs by immunoblotting analysis; assay type: functional, cell-based; conditions: dose 50-200 nM; method in brief: as §1
HCC1806 [7] = assay: Effect on KLF5 suppression in human HCC1806 cells at 50 to 200 nM for 24 hrs by immunoblotting analysis; assay type: functional, cell-based; conditions: dose 50-200 nM; method in brief: as §1
HCC1937 [8] = assay: Cytotoxicity against human HCC1937 cells assessed as reduction in cell viability at 10 to 10000 nM for 72 hrs by SRB assay; assay type: functional, cell-based; conditions: dose 10-10000 nM; method in brief: as §2
HCC1937 [9] = assay: Induction of cell cycle arrest in human HCC1937 cells assessed as increase in accumulation of cells at G1 phase at 0.3 to 1 uM for 24 hrs by flow cytometric analysis; assay type: functional, cell-based; conditions: dose 0.3-1 µM
Method in brief: (§3)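 HCC1806 or HCC1937 cells seeded, cultured overnight, treated 24 h; fixed in 70% ethanol, RNase A 40 µg/ml, propidium iodide 10 µg/ml; flow cytometry with G1, S and G2/M percentages; experimental triplicates, SD.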

HCC1806 [10] = assay: Effect on human HCC1806 cells assessed as reduction in KLF5 mRNA at 1 uM for 12 to 24 hrs by qPCR analysis; assay type: functional, cell-based; conditions: time 12-24 hrs
Method in brief: (§4)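 HCC1806 or HCC1937 cells treated with 1 μM for 12 h or 24 h; KLF5 mRNA quantified by qPCR; experimental triplicates, SD, t-test.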

HCC1806 [11] = assay: Induction of cell cycle arrest in human HCC1806 cells assessed as decrease in accumulation of cells at S phase at 0.3 to 1 uM for 24 hrs by flow cytometric analysis; assay type: functional, cell-based; conditions: dose 0.3-1 µM; method in brief: as §3
HCC1806 [12] = assay: Downregulation of FGFBP in human HCC1806 cells treated at 1 to 3 uM for 24 hrs by immunoblotting analysis; assay type: functional, cell-based; conditions: dose 1-3 µM
Method in brief: (§5)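 HCC1806 or HCC1937 cells (RPMI-1640, 10% FBS, 37 °C, 5% CO2) treated 24 h; lysed with protease inhibitors, protein assayed, equal amounts run on SDS-PAGE, blotted to PVDF, blocked in 5% milk/PBS-0.2% Tween-20, probed for KLF5, FGFBP, p21, c-MYC and GAPDH loading control; HRP secondary, ECL detection.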

HCC1806 [13] = assay: Upregulation of p21 in human HCC1806 cells treated at 1 to 3 uM for 24 hrs by immunoblotting analysis; assay type: functional, cell-based; conditions: dose 1-3 µM; method in brief: as §5
HCC1937 [14] = assay: Downregulation of FGFBP in human HCC1937 cells treated at 1 to 3 uM for 24 hrs by immunoblotting analysis; assay type: functional, cell-based; conditions: dose 1-3 µM; method in brief: as §5
HCC1937 [15] = assay: Downregulation of KLF5 in human HCC1937 cells treated at 1 uM by immunoblotting analysis; assay type: functional, cell-based; conditions: time 12-72 hrs, TDE = time-dependent effect
Method in brief: (§6)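 Time course: HCC1806 or HCC1937 cells exposed to 1 μM for the indicated times, pellets collected at each time point and lysed with protease inhibitors; equal protein immunoblotted after SDS-PAGE/PVDF transfer for KLF5, GAPDH loading control, ECL detection.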

HCC1806 [16] = assay: Downregulation of KLF5 in human HCC1806 cells treated at 1 uM by immunoblotting analysis; assay type: functional, cell-based; conditions: time 12-72 hrs, TDE = time-dependent effect; method in brief: as §6
HCC1937 [17] = assay: Effect on human HCC1937 cells assessed as reduction in KLF5 mRNA at 1 uM for 12 to 24 hrs by qPCR analysis; assay type: functional, cell-based; conditions: time 12-24 hrs; method in brief: as §4
HCC1937 [18] = assay: Induction of cell cycle arrest in human HCC1937 cells assessed as decrease in accumulation of cells at S phase at 0.3 to 1 uM for 24 hrs by flow cytometric analysis; assay type: functional, cell-based; conditions: dose 0.3-1 µM; method in brief: as §3
HCC1937 [19] = assay: Upregulation of p21 in human HCC1937 cells treated at 1 to 3 uM for 24 hrs by immunoblotting analysis; assay type: functional, cell-based; conditions: dose 1-3 µM; method in brief: as §5
HCC1806 [20] = assay: Induction of cell cycle arrest in human HCC1806 cells assessed as increase in accumulation of cells at G1 phase at 0.3 to 1 uM for 24 hrs by flow cytometric analysis; assay type: functional, cell-based; conditions: dose 0.3-1 µM; method in brief: as §3
HCC1806 [21] = assay: Inhibition of cell growth in human HCC1806 cells infected with pCDH-3 Flag tagged KLF5 assessed as ectopic KLF5 expression at 100 to 10000 nM for 72 hrs by SRB assay; assay type: functional, cell-based; conditions: dose 100-10000 nM
Method in brief: (§7)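 HCC1806 or HCC1937 cells infected with pCDH-3×Flag-KLF5 or empty pCDH vector lentivirus, plated in 96-well format and treated 72 h; inhibition rate by sulforhodamine B staining read at 560 nm; experimental triplicates, SD.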

HCC1937 [22] = assay: Inhibition of cell growth in human HCC1937 cells infected with pCDH-3 Flag tagged KLF5 assessed as ectopic KLF5 expression at 100 to 10000 nM for 72 hrs by SRB assay; assay type: functional, cell-based; conditions: dose 100-10000 nM; method in brief: as §7
HCC1937 [23] = assay: Induction of cell cycle arrest in human HCC1937 cells assessed as increase in accumulation of cells at G1 phase at 0.1 to 0.3 uM for 24 hrs by flow cytometric analysis; assay type: functional, cell-based; conditions: dose 0.1-0.3 µM
Method in brief: (§8)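 Seeded cells were cultured overnight, then treated with compound for 24 h. Fixed in 70 % ethanol, treated with 40 µg/ml RNase A and stained with 10 µg/ml propidium iodide. Analysed by flow cytometry for G1, S and G2/M fractions. Experimental triplicates, SD shown.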

HCC1806 [24] = assay: Potency index, ratio of test compound to (S)-tert-butyl 2-(4-(4-chlorophenyl)-2,3,9-trimethyl-6H-thieno[3,2-f] [1,2,4]triazolo[4,3-a] [1,4]diazepin-6-yl)acetate for effect on human HCC1806 cells assessed as reduction in KLF5 level at 0.1 to 3 uM for 24 hrs; assay type: functional; conditions: dose 0.1-3 µM
HCC1937 [25] = assay: Inhibition of cell growth in human HCC1937 cells infected with pCDH-3 Flag tagged KLF5 assessed as ectopic KLF5 expression at 0.01 to 10000 nM for 72 hrs by SRB assay; assay type: functional, cell-based; conditions: dose 0.01-10000 nM
Method in brief: (§9)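 Cells infected with pCDH-3×Flag-KLF5 lentivirus, or vector control lentivirus, were plated and treated for 72 h. Inhibition rate measured by SRB assay. Experimental triplicates, SD shown.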

HCC1806 [26] = assay: Induction of cell cycle arrest in human HCC1806 cells assessed as increase in accumulation of cells at G1 phase at 0.1 to 0.3 uM for 24 hrs by flow cytometric analysis; assay type: functional, cell-based; conditions: dose 0.1-0.3 µM; method in brief: as §8
HCC1806 [27] = assay: Induction of cell cycle arrest in human HCC1806 cells assessed as increase in accumulation of cells at G1 phase at 0.3 uM for 24 hrs by flow cytometric analysis; assay type: functional, cell-based; method in brief: as §8
HCC1806 [28] = assay: Inhibition of cell growth in human HCC1806 cells infected with pCDH-3 Flag tagged KLF5 assessed as ectopic KLF5 expression at 0.01 to 10000 nM for 72 hrs by SRB assay; assay type: functional, cell-based; conditions: dose 0.01-10000 nM; method in brief: as §9
HCC1937 [29] = assay: Inhibition of DNA synthesis in human HCC1937 cell at 0.1 to 0.3 uM measured for 24 hrs by Edu incorporation assay; assay type: functional, cell-based; conditions: dose 0.1-0.3 µM
Method in brief: (§10)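 After 24 h treatment at different concentrations, cells were EdU-labelled with the Click-iT imaging kit, fixed and DNA-stained. Fluorescence micrographs were taken and five random fields counted per sample. Result given as % EdU-positive (EdU-positive/total cells). Experimental triplicates, SD shown.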

HCC1937 [30] = assay: Potency index, ratio of test compound to (S)-tert-butyl 2-(4-(4-chlorophenyl)-2,3,9-trimethyl-6H-thieno[3,2-f] [1,2,4]triazolo[4,3-a] [1,4]diazepin-6-yl)acetate for effect on human HCC1937 cells assessed as reduction in KLF5 level at 0.1 to 3 uM for 24 hrs; assay type: functional; conditions: dose 0.1-3 µM
HCC1806 [31] = assay: Inhibition of DNA synthesis in human HCC1806 cell at 0.1 to 0.3 uM measured for 24 hrs by Edu incorporation assay; assay type: functional, cell-based; conditions: dose 0.1-0.3 µM; method in brief: as §10
HCC1937 [32] = assay: Induction of cell cycle arrest in human HCC1937 cells assessed as increase in accumulation of cells at G1 phase at 0.3 uM for 24 hrs by flow cytometric analysis; assay type: functional, cell-based; method in brief: as §8
HCC1806 [33] = assay: Potency index, ratio of test compound to (S)-tert-butyl 2-(4-(4-chlorophenyl)-2,3,9-trimethyl-6H-thieno[3,2-f] [1,2,4]triazolo[4,3-a] [1,4]diazepin-6-yl)acetate for effect on human HCC1806 cells assessed as reduction in c-MYC level at 0.1 to 3 uM for 24 hrs; assay type: functional; conditions: dose 0.1-3 µM
HCC1937 [34] = assay: Potency index, ratio of test compound to (S)-tert-butyl 2-(4-(4-chlorophenyl)-2,3,9-trimethyl-6H-thieno[3,2-f] [1,2,4]triazolo[4,3-a] [1,4]diazepin-6-yl)acetate for effect on human HCC1937 cells assessed as reduction in c-MYC level at 0.1 to 3 uM for 24 hrs; assay type: functional; conditions: dose 0.1-3 µM

Structure (SMILES): CN(C)C/C=C/C(=O)Nc1ccc(C(=O)Nc2cccc(Nc3ncc(Cl)c(-c4c[nH]c5ccccc45)n3)c2)cc1
- Activity (HCC1806 [1]): Active
- Activity (HCC1937 [2]): Active
- Activity (HCC1806 [3]): Active
- Activity (HCC1937 [4]): Active
- Activity (HCC1937 [5]): Active
- Activity (HCC1806 [6]): Active
- Activity (HCC1806 [7]): Active
- Activity (HCC1937 [8]): Active

Structure (SMILES): Cc1sc2c(c1C)C(c1ccc(Cl)cc1)=N[C@@H](CC(=O)OC(C)(C)C)c1nnc(C)n1-2
- Activity (HCC1937 [9]): Active
- Activity (HCC1806 [10]): Active
- Activity (HCC1806 [11]): Active
- Activity (HCC1806 [12]): Active
- Activity (HCC1806 [13]): Active
- Activity (HCC1937 [14]): Active
- Activity (HCC1937 [15]): Tde
- Activity (HCC1806 [16]): Tde
- Activity (HCC1937 [17]): Active
- Activity (HCC1937 [18]): Active
- Activity (HCC1937 [19]): Active
- Activity (HCC1806 [20]): Active
- inhibition (HCC1806 [21]): Active
- inhibition (HCC1937 [22]): Active

Structure (SMILES): Cc1nnn(C)c1-c1cnc2c3c4cnn(C)c4ccc3n([C@H](c3ccccc3)C3CCOCC3)c2c1
- Activity (HCC1937 [23]): Active
- Ratio (HCC1806 [24]): ~10
- inhibition (HCC1937 [25]): Active
- Activity (HCC1806 [26]): Active
- Activity (HCC1806 [3]): Active
- Activity (HCC1806 [27]): Active
- inhibition (HCC1806 [28]): Active
- inhibition (HCC1937 [29]): Active
- Ratio (HCC1937 [30]): ~10
- inhibition (HCC1806 [31]): Active
- Activity (HCC1937 [32]): Active
- Ratio (HCC1806 [33]): ~10
- Activity (HCC1937 [8]): Active
- Ratio (HCC1937 [34]): ~10
